Source: PubChem
NRP1-CendR mod: NRP-1/CendR interaction modulation; FAM-RPARPAR peptide binding to NRP-1, fluorescence polarization; inhibition, % at 25 µM; 360,000 tested, 0.85% active;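 active = inhibition or corrected inhibition above about 18%, plus a signal ratio from 0.5 to 1.5, limit read from the data, passing the limit was not always enough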
V-ATPase pH: yeast V-ATPase proton transport regulation by pHLuorin. AID 504577. 350,000 tested, 0.37% active. S. cerevisiae, pHLuorin cytosolic pH fluorescence. response, % at 10 µM; in the data active = response mostly above about 7.3%, no sharp cut-off; inactive = mostly below about 5.4%; note: actives read high
ASAP1 inh: ASAP1 ArfGAP inhibition; Q9ULH1; ASAP1-stimulated ARF1 GTP hydrolysis, GDP FP detection; inhibition, % at 16.5 µM; 360,000 tested, 0.19% active; in the data active = inhibition above about 25%;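 note: 0% = vehicle with enzyme and substrate and 100% = no enzyme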
ARFGAP1 inh: rat ARFGAP1 inhibition; Q62848; Arfgap1-stimulated ARF1 GTP hydrolysis, GDP FP detection; inhibition, % at 16.5 µM; 360,000 tested, 0.26% active; AID 651572;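 active = inhibition above a per-plate limit, mean inhibition of low control wells plus 3 SD, cut at about 25% in these data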;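 note: 0% = DMSO wells with enzyme and 100% = wells lacking Arfgap1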
Target sequence (Q62848 1-136 limits assumed): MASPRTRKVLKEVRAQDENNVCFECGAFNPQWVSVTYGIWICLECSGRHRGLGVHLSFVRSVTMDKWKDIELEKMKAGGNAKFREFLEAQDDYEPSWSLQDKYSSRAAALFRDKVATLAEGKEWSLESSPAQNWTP
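Repeats: one replicate per compound; assay system: rat Arfgap1 catalytic domain, aa 1-136; times: enzyme reaction 120 min at 25 °C after 20 min preincubation; detection: FP of antibody-bound GDP Alexa 633 tracer, ex 620/em 688 nm; benchmarks: high control wells lacking Arfgap1, low control full reaction with DMSO; reagent: human ARF1(Δ1-17)-GTP substrate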
Granule exo inh: lytic granule exocytosis inhibition; AID 651702; inhibition, % at 10 µM; TALL-104 LAMP-1 surface exposure, flow cytometry; cells stimulated with thapsigargin and PMA; 360,000 tested, 0.66% active;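 active = inhibition above about 55%, limit read from the data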
VATPase regulator: regulators of yeast V-ATPase proton transport | 980 tested, 2% active | shares compounds with V-ATPase pH | S. cerevisiae pHLuorin cytosolic pH | response, % at 10 µM; in the data active = response above about 24%;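 note: plate controls were vehicle wells for no effect and positive control wells for full effect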
ASAP1 inh confirm: ASAP1 inhibition confirmed; shares compounds with ASAP1 inh; ASAP1-stimulated Arf1 GTPase, GDP fluorescence polarization; inhibition, % at 16.5 µM; 620 tested, 37% active; AID 624431;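 active = mean inhibition over triplicates exceeds the hit threshold derived for the earlier primary screening run, cut at about 25% in these data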
ARFGAP1 inh conf: confirmation of rat ARFGAP1 inhibitors. shares compounds with ARFGAP1 inh. 890 tested, 30% active. ARFGAP1-stimulated ARF1 GTP hydrolysis, GDP tracer FP. inhibition, % at 16.5 µM;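 active = average inhibition over triplicates above the hit cutoff set in the earlier primary screen, cut at about 25% in these data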;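 note: 0% = Arfgap1 plus ARF1-GTP with DMSO and 100% = wells lacking Arfgap1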
Exocytosis CP01: blocks lytic granule exocytosis; TALL-104 cells, LAMP-1 externalization, flow cytometry; stimulated with PMA plus thapsigargin; shares compounds with Granule exo inh; 1,500 tested, 11% active; inhibition, % at 10 µM; in the data active = inhibition above about 60%;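 note: 0% = stimulated vehicle wells and 100% = unstimulated wells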
Starred values were filed as active, the others as inactive; . = no result shown. The list is not random: actives were taken first. Their share in the collection is about 2.2%.

SMILES	NRP1-CendR mod	V-ATPase pH	ASAP1 inh	ARFGAP1 inh	Granule exo inh	ASAP1 inh confirm	others
COc1ccc(N)cc1CN1CCN(c2ncc(Cc3ccccc3)cn2)CC1	.	.	3	8	.	.
O=C(Nc1ccc(F)cc1Cl)c1ccc2c(=O)n3c(nc2c1)CCC3	-2	11*	1	1	4	.	VATPase regulator=0
CCCCNC(=O)COC(=O)CCC(=O)c1ccc(F)cc1	6	2	9	-3	0	.	VATPase regulator=2
Cc1c(Cl)sn(-c2ccc(Cl)cc2)c1=O	6	66*	9	30*	92*	.	VATPase regulator=61*;ARFGAP1 inh conf=8
COc1ccc(Cl)cc1NC(=O)COC(=O)c1cc(C)oc1C	6	2	25*	6	-1	16
Cn1nc(C(C)(C)C)cc1NC(=O)C1(C)CCN1C(=O)C1(c2ccccc2)CCCC1 (centres undefined)	3	.	7	-6	-6	.
CCOC(=O)Cn1c(-c2ccccc2)nc2ccccc2c1=O	2	1	26*	4	-2	0	VATPase regulator=-3
CCN1CCN(Cc2ccc(NC(=O)c3cc(NC(=O)c4cncc(-c5cccs5)c4)cc(OC)c3)cc2C(F)(F)F)CC1	-28	1	37*	52*	14	82*	ARFGAP1 inh conf=92*
CCc1ccc(NC(=O)C2CCCN(S(=O)(=O)c3cnc[nH]3)C2)cc1 (centres undefined)	4	11*	.	.	-9	.	VATPase regulator=0
COc1cc(/C=C/C(=O)Nc2ccc3nc4n(c(=O)c3c2)CCCC4)cc(OC)c1OC	-15	-3	27*	25*	1	43*	ARFGAP1 inh conf=38*
CC(C)CNC(=O)COC(=O)CCC(=O)c1ccc(F)cc1	-2	0	17	6	7	.
CC(c1ccon1)N(C)Cc1c(C(=O)N(C)Cc2ccccc2)nc2ccccn12 (centres undefined)	-2	8.1*	4	-15	71*	.	VATPase regulator=-4;Exocytosis CP01=-4
COc1ccc(C2CC(=O)C(c3ccc(Br)cc3)=CN2Cc2ccccc2)cc1 (centres undefined)	.	.	-1	5	.	.
O=C1NCCN/C1=C\C(=O)c1ccc(F)cc1	1	-2	-5	1	-3	.	VATPase regulator=3
Clc1ccc(-c2nc3ccc(Br)cn3c2Cc2ccsc2)cc1	-36	.	-20	-2	0	.
O=C(COc1ccc2oc(-c3ccco3)cc(=O)c2c1)N1CCCCC1	3	0	32*	80*	0	42*	ARFGAP1 inh conf=72*
O=C(Nc1ccc(S(=O)(=O)N2CCOCC2)cc1)c1ccc2c(c1)S(=O)(=O)c1ccccc1C2=O	-10	0	-4	15	5	.
CC1(C(=O)NS(=O)(=O)c2cccc(F)c2)CCN1C(=O)Cc1cccc2ccccc12 (centres undefined)	-2	.	-7	-4	14	.
COc1ccc(-c2cc(NC(=O)Cc3c[nH]c4ccccc34)ccc2Nc2cccnc2)c(OC)c1	.	.	5	9	.	.
CC(Oc1cc(F)ccc1[N+](=O)[O-])C(=O)Nc1ccc(S(=O)(=O)N2CCCC2)cc1 (centres undefined)	2	15*	18	1	-1	.	VATPase regulator=-3
Cc1ccc(S(=O)(=O)N(C)C[C@H]2OCCCC[C@H](C)Oc3ccc(NC(=O)Nc4cccc5ccccc45)cc3C(=O)N([C@@H](C)CO)C[C@H]2C)cc1	-4	0	10	5	2	.
COc1ccc(/C=C2\Oc3cc(OCC(=O)N4CCC(C(=O)O)CC4)ccc3C2=O)c(OC)c1	-96	-4	.	.	11	.
CSc1ccc(CN(C)CC(=O)NC(=O)NCCC2=CCCCC2)cc1	-1	10	4	10	0	.
Cc1cc(N2CCN(C)CC2)nc2ccc(NC(=O)c3cccnc3Cl)cc12	-18	-7	49*	29*	0	25*	ARFGAP1 inh conf=28*
O=C(Nc1ccc(N2CCCC2)cc1)c1cc2ccccc2o1	-8	0	43*	77*	0	146*	ARFGAP1 inh conf=6
